Experimental data reported in ChEMBL document CHEMBL1125382, “Benzazepinone calcium channel blockers. 2. Structure-activity and drug metabolism studies leading to potent antihypertensive agents. Comparison with benzothiazepinones” (J Med Chem, 1992).
pIC50, pKd: −log10 of the molar value.

Tests used:
Rattus norvegicus [1] = test: In vivo evaluation for the percentage decrease in blood pressure at 135 umol/kg administered through oral route in spontaneously hypertensive rats and observed for 0-6 h.; assay type: functional
Outline: (§1)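 Male spontaneously hypertensive rats, 15 weeks old, dosed by oral gavage at 135 μmol/kg. Blood pressure recorded directly via an indwelling abdominal aortic catheter exteriorized in the intrascapular region. Sampled over 20-s intervals every 5 min for 24 h. Value is the maximum percent fall in systolic pressure from predrug control within the stated period, mean of five rats.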

Rattus norvegicus [2] = test: In vivo evaluation for the percentage decrease in blood pressure at 135 umol/kg administered through oral route in spontaneously hypertensive rats and observed for 6-12 h.; assay type: functional; outline: as §1
Oryctolagus cuniculus [3] = species on record: Oryctolagus cuniculus; test: In vitro evaluation for the vasorelaxant effects in circumferential strips of potassium-depolarized rabbit aorta. (IC50 in rabbit aorta strips contracted with KCl; assay type: functional
Outline: (§2)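 Circumferential strips of rabbit thoracic aorta, contracted by depolarization with 100 mM KCl, then exposed to various concentrations of compound.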

Rattus norvegicus [4] = test: In vivo evaluation for the percentage decrease in blood pressure at 135 umol/kg administered through oral route in spontaneously hypertensive rats and observed for 12-18 h.; assay type: functional; outline: as §1
Oryctolagus cuniculus [5] = species on record: Oryctolagus cuniculus; test: Vasorelaxant effects in circumferential strips of potassium-depolarized rabbit aorta. (IC50 in rabbit aorta strips contracted with KCl(95% confidence interval)); assay type: functional, organism-based; outline: as §2
[6] = In Vitro evaluation for the affinity for the diltiazem receptor in isolated guinea pig skeletal muscle microsomal preparations by inhibiting [3H]diltiazem binding; assay type: microsomes, Cavia porcellus, Muscle tissue
Outline: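 Membranes from male guinea pig (350–450 g) hind-limb muscle, mainly quadriceps and gastrocnemius, in 50 mM Tris-HCl. 125–250 μg protein incubated with [3H]-d-cis-diltiazem and competing drug, 250 μL final, 30 °C for 1 h. Rapid GF/B filtration and scintillation counting. Nonspecific binding defined with 100 μM unlabeled diltiazem. Kd calculated from concentration–response curves for inhibition of specific binding; ±SEM.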

Oryctolagus cuniculus [7] = species on record: Oryctolagus cuniculus; test: In Vitro evaluation for the vasorelaxant effects in circumferential strips of potassium-depolarized rabbit aorta. (IC50 in rabbit aorta strips contracted with KCl; assay type: functional; outline: as §2
Rattus norvegicus [8] = test: In vivo evaluation for the percentage decrease in blood pressure at 270 umol/kg administered through oral route in spontaneously hypertensive rats and observed for 12-18 h; assay type: functional

pIC50 (Oryctolagus cuniculus [3]; Oryctolagus cuniculus, Aorta)	pIC50 (Oryctolagus cuniculus [5])	pIC50 (Oryctolagus cuniculus [7])	pIC50 (Oryctolagus cuniculus [3])	pIC50 (Oryctolagus cuniculus [5]; Oryctolagus cuniculus, Aorta)	SMILES	Decrease (Rattus norvegicus [1]) [%]	Decrease (Rattus norvegicus [2]) [%]	Decrease (Rattus norvegicus [4]) [%]	pKd [6]	Decrease (Rattus norvegicus [8]) [%]
6.28					COc1ccc([C@@H]2Cc3c(cccc3C(F)(F)F)N(C[C@@H]3CCCN3C)C(=O)[C@@H]2OC(C)=O)cc1	30	29	29		
	5.41				COc1ccc([C@H]2Cc3c(cccc3C(F)(F)F)N(CCN(C)C)C(=O)[C@H]2OC(C)=O)cc1.Cl (stereo in doubt; 4p)		8	7	5.92	
		7.02			COc1ccc([C@@H]2Cc3c(cccc3C(F)(F)F)N(C[C@@H]3CCCN3)C(=O)[C@@H]2O)cc1	30	26	27		
		< 5.52			COc1ccc([C@@H]2Cc3c(cccc3C(F)(F)F)N(CC=O)C(=O)[C@@H]2OC(C)=O)cc1					
			6.62		COc1ccc([C@@H]2Sc3cc(Cl)ccc3N(CCN(C)C)C(=O)[C@@H]2OC(C)=O)cc1 [CLENTIAZEM]				7.09	
5.72					CNCCN1C(=O)[C@H](O)[C@H](c2ccc(OC)cc2)Cc2cc(C(F)(F)F)ccc21	14	15	14		
< 5.00					COc1ccc([C@H]2Cc3c(cccc3C(F)(F)F)N(CCN(C)C)C(=O)[C@@H]2OC(C)=O)cc1.Cl (relative stereo)	5	9	11	5.42	
				5.96	COc1ccc([C@@H]2Cc3c(cccc3C(F)(F)F)N(C[C@H]3CCCN3C)C(=O)[C@@H]2OC(C)=O)cc1	20	21	18		
					COc1ccc([C@@H]2Cc3cc(C(F)(F)F)ccc3N(CCN(C)C)C(=O)[C@@H]2O)cc1.Cl	8	9	14		
< 5.52					COc1ccc([C@@H]2Cc3c(cccc3C(F)(F)F)N(CC(=O)O)C(=O)[C@@H]2OC(C)=O)cc1	6	3	4		
				5.82	COc1ccc([C@@H]2Cc3cc(Cl)ccc3N(CCN(C)C)C(=O)[C@@H]2OC(C)=O)cc1	13	14			18
					COc1ccc([C@H]2Cc3cc(Cl)ccc3N(CCN(C)C)C(=O)[C@H]2OC(C)=O)cc1 (relative stereo)	1	4	9	5.09	
5.11					COc1ccc([C@@H]2Cc3ccc(Cl)cc3N(CCN(C)C)C(=O)[C@@H]2OC(C)=O)cc1	7	2	4		
				< 5.00	COc1ccc([C@H]2Cc3cc(C(F)(F)F)ccc3N(CCN(C)C)C(=O)[C@H]2OC(C)=O)cc1.Cl (stereo in doubt)	7	8	7	5.20	
				5.80	COc1ccc([C@@H]2Cc3cc(C(F)(F)F)ccc3N(CCN(C)C)C(=O)[C@@H]2OC(C)=O)cc1.Cl (stereo in doubt)	19	22	19	6.74	
		5.74			COc1ccc([C@@H]2Sc3ccccc3N(CCN(C)C)C(=O)[C@@H]2OC(C)=O)cc1 [DILTIAZEM]					
				6.20	COc1ccc([C@@H]2Cc3c(cccc3C(F)(F)F)N(C[C@H]3CCCN3)C(=O)[C@@H]2OC(C)=O)cc1	21	22	26		
					COc1ccc([C@@H]2Cc3cc(C(F)(F)F)ccc3N(CCN(C)C)C(=O)[C@@H]2OC(C)=O)cc1.Cl		19	18		

pIC50 (Oryctolagus cuniculus [3]; Oryctolagus cuniculus, Aorta)	pIC50 (Oryctolagus cuniculus [5])	pIC50 (Oryctolagus cuniculus [7])	pIC50 (Oryctolagus cuniculus [3])	pIC50 (Oryctolagus cuniculus [5]; Oryctolagus cuniculus, Aorta)	SMILES	Decrease (Rattus norvegicus [1]) [%]	Decrease (Rattus norvegicus [2]) [%]	Decrease (Rattus norvegicus [4]) [%]	pKd [6]	Decrease (Rattus norvegicus [8]) [%]
6.62					COc1ccc([C@@H]2Cc3c(cccc3C(F)(F)F)N(CCN(C)C)C(=O)[C@@H]2OC(C)=O)cc1.Cl	24	26	24		
				6.82	COc1ccc([C@@H]2Cc3c(cccc3C(F)(F)F)N(CCN(C)C)C(=O)[C@@H]2OC(C)=O)cc1.Cl (stereo in doubt)	31	27	30	6.92	
					COc1ccc([C@H]2Cc3cc(Cl)ccc3N(CCN(C)C)C(=O)[C@@H]2OC(C)=O)cc1	12	12	12	6.16	
					COc1ccc([C@@H]2Sc3cc(Cl)ccc3N(CCN(C)C)C(=O)[C@@H]2OC(C)=O)cc1 (relative stereo) [CLENTIAZEM]	41	26	24	7.02	
				5.62	COc1ccc([C@@H]2Cc3c(OC)cccc3N(CCN(C)C)C(=O)[C@@H]2OC(C)=O)cc1.Cl	0	0	1		
				6.68	COc1ccc([C@@H]2Sc3ccccc3N(CCN(C)C)C(=O)[C@@H]2OC(C)=O)cc1 (relative stereo) [DILTIAZEM]	23	12	17	6.70	
				5.31	COc1ccc([C@H]2Cc3c(cccc3C(F)(F)F)N(CCN(C)C)C(=O)[C@H]2OC(C)=O)cc1.Cl (stereo in doubt; 4n)	9	9	9	5.70	
					COc1ccc([C@@H]2Cc3c(cccc3C(F)(F)F)N(CCO)C(=O)[C@@H]2OC(C)=O)cc1	1	3	4		
					COc1ccc([C@@H]2Cc3cc(OC)ccc3N(CCN(C)C)C(=O)[C@@H]2OC(C)=O)cc1.Cl	15	8	10		
6.92					COc1ccc(C2Sc3cc(OC)ccc3N(CCN(C)C)C(=O)C2OC(C)=O)cc1 (stereo not given)				7.38	
				5.33	COc1ccc([C@@H]2Cc3ccccc3N(CCN(C)C)C(=O)[C@@H]2OC(C)=O)cc1.Cl	8	8		5.29	13
				6.05	COc1ccc([C@@H]2Cc3c(cccc3C(F)(F)F)N(C[C@H]3CCCN3)C(=O)[C@@H]2O)cc1	17	18	18		
				6.74	CNCCN1C(=O)[C@H](OC(C)=O)[C@H](c2ccc(OC)cc2)Cc2c1cccc2C(F)(F)F	32	34	32		
					COc1ccc([C@@H]2Cc3c(cccc3C(F)(F)F)N(C[C@@H]3CCCN3)C(=O)[C@@H]2OC(C)=O)cc1	45	39	38		
6.06					CNCCN1C(=O)[C@H](OC(C)=O)[C@H](c2ccc(OC)cc2)Cc2cc(C(F)(F)F)ccc21	28	29	31		
6.16					CNCCN1C(=O)[C@H](O)[C@H](c2ccc(OC)cc2)Cc2c1cccc2C(F)(F)F	16	20	22		
				5.80	COc1ccc([C@@H]2Cc3c(Cl)cccc3N(CCN(C)C)C(=O)[C@@H]2OC(C)=O)cc1	9	8	11		
				6.52	COc1ccc([C@@H]2Cc3c(cccc3C(F)(F)F)N(CCN(C)C)C(=O)[C@@H]2O)cc1	21	26	28		
